Results on eight molecules are retold here after ChEMBL document CHEMBL1932927, “Synthesis and evaluation of platelet aggregation inhibitory activity of some 3-phenyl-pyrroloquinazolinones” (Eur J Med Chem, 2012).

The subject of data set [1] is Platelet. Briefly: Antiplatelet activity against human platelets assessed as inhibition of thrombin-induced platelets aggregation at 8 uM pretreated 3 mins before compound addition by aggregometer analysis. It counts as functional, cell-based. An outline of the steps: (§1)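 Platelets isolated by differential centrifugation and resuspended in Tris/Hepes basal buffer pH 7.4. Exposed to compound or DMSO vehicle for 3 min, then thrombin 40 mU/mL added. Initial aggregation rate (velocity) recorded from aggregation traces. Means of four separate determinations ± S.E.M.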

For data set [2], the system named is Platelet. Briefly: Antiplatelet activity against human platelets assessed as inhibition of collagen-induced platelets aggregation at 8 uM pretreated 3 mins before compound addition by aggregometer analysis. It is filed as functional, cell-based. An outline of the steps: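 Washed platelets in basal buffer pH 7.4 (2-4 × 10⁸ cells/mL) preincubated 3 min with compound (8 µM) or DMSO, then stimulated with collagen […] (so in the source). Aggregation rate relative to vehicle control; means of 4 experiments ± S.E.M.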

The nature of data set [3]: (§2) Antiplatelet activity against human platelets assessed as inhibition of thrombin-induced platelets aggregation pretreated 3 mins before compound addition by aggregometer analysis. It counts as functional, cell-based. The settings on record: Platelet. An outline of the steps:
as §1

Data set [4] deals with Platelet. Described as §2. It is filed as functional, cell-based. An outline of the steps:
as §1

The test system of data set [5] is Platelet. Briefly: Antiplatelet activity against human platelets assessed as inhibition of thrombin-induced platelets aggregation at >4 uM pretreated 3 mins before compound addition by aggregometer analysis. It counts as functional, cell-based.
The subject of data set [6] is Platelet. Briefly: Antiplatelet activity against human platelets assessed as inhibition of Ca2+-ionophore ionomycin-induced platelets aggregation at 2 to 8 uM pretreated 3 mins before compound addition by aggregometer analysis. It is filed as functional, cell-based. An outline of the steps:
(§3)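 Washed platelets (ACD/apyrase/prostacyclin, differential centrifugation, resuspended in Tris/Hepes basal buffer pH 7.4, 2-4 × 10⁸ cells/mL) preincubated 3 min with test agent or DMSO. Then 20 nM PMA or ionomycin added. Maximal aggregation rate after agonist taken as 100% without compound. Means of 4 experiments ± S.E.M.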

Data set [7] deals with Platelet. Briefly: Antiplatelet activity against human platelets assessed as inhibition of phorbol-ester-induced platelets aggregation at 2 to 8 uM pretreated 3 mins before compound addition by aggregometer analysis. It counts as functional, cell-based. An outline of the steps: as §3
Data set [8] concerns Platelet. Briefly: Increase in cytosolic calcium level in human platelets at 2 uM using fluorescent probe fura 2 by fluorescence assay. It counts as functional, cell-based. The procedure, abridged: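 Cytosolic Ca²⁺ monitored with fura 2 (excitation 340/385 nm, emission 505 nm) in stirred thermostated cuvette after 2 µM compound addition alone, versus DMSO vehicle. Representative of three experiments.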

In data set [9] the test system is Platelet. Briefly: Increase in thrombin-indcued cytosolic calcium level in human platelets at 2 uM treated 1 min before thrombin challenge using fluorescent probe fura 2 by fluorescence assay. It is filed as functional, cell-based. An outline of the steps: (§4)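 Fura 2-loaded platelets in stirred thermostated cuvette; excitation 340/385 nm, emission 505 nm. Compound (2 µM) or DMSO added, thrombin 40 mU/mL given 1 min or 3 min later. Also run with 0.5 mM EGTA added 1 min before compound. Traces representative of three experiments.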

For data set [10], the system named is Platelet. Briefly: Decrease in thrombin-indcued cytosolic calcium level in human platelets at 2 uM treated 3 mins before thrombin challenge using fluorescent probe fura 2 by fluorescence assay. It is filed as functional, cell-based. The procedure, abridged: as §4
The species named for data set [11] is Homo sapiens. Briefly: Inhibition of protein tyrosine kinase phosphorylation in human platelets at 2 uM by SDS/PAGE analysis. An outline of the steps:
(§5)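 Platelets at 300 × 10⁶ cells/mL in basal medium pretreated 3 min with 2 µM compound or DMSO, then left resting or stimulated with thrombin 40 mU/mL. Proteins run on 10% SDS/PAGE, blotted, probed with anti-phosphotyrosine PY20, detected by ECL. Actin immunoblot served as loading control. Four experiments.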

Data set [12] is filed under the species Homo sapiens. Briefly: Inhibition of protein tyrosine kinase phosphorylation in thrombin-stimulated human platelets at 2 uM treated 3 mins before thrombin challenge by SDS/PAGE analysis. An outline of the steps: as §5
The nature of data set [13]: Toxicity in human platelets assessed as LDH release at 4 uM after 1 hr. The settings on record: platelet. It counts as cell-based. An outline of the steps: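 Platelets (2 × 10⁸ cells/mL) incubated 1 h at 37 °C with compound, then centrifuged 3 min at 3000 g. Supernatant LDH measured with 5 mM NADH and 50 mM pyruvate as OD decrease at 340 nm. Total LDH determined after 0.1% Triton X-100 lysis.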

The nature of data set [14]: Toxicity in human platelet assessed as cell viability at 4 uM after 4 to 6 hrs by alamar blue method. It is filed as cell-based. An outline of the steps:
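Platelet suspensions with 1 mM NaHCO3 and 0.2% BSA kept at 37 °C under 5% CO₂ with compound for 4-6 h. Viability read fluorimetrically by Alamar Blue reduction.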

Active and inactive are the calls of the source. The calls are words filed in the database; no cut-off is given here.

For the molecule `O=c1c(-c2ccccc2)c[nH]c2ccc3[nH]ccc3c12`, the inhibition entry in data set [1] and in data set [2] was “Active” in each case.
Consider `O=c1c(-c2ccccc2)c[nH]c2c1ccc1[nH]ccc12`, for which the inhibition entry in data set [1] and in data set [2] was “Active” each time.
As for `CCn1ccc2c3[nH]cc(-c4ccccc4)c(=O)c3ccc21`, the inhibition result in data set [1] and in [2] was “Active” in each case.
In the case of `O=c1[nH]c(-c2ccccc2)nc2ccc3c(ccn3CC3CC3)c12`, the inhibition entry in [1] and in data set [2] was “Active” in each case.
`CCn1ccc2c3c(=O)[nH]c(-c4ccccc4)nc3ccc21`: the inhibition result in [1] and in data set [2] was “Active” each time.
Regarding `CCn1ccc2c3c(=O)c(-c4ccccc4)c[nH]c3ccc21`, the inhibition result in [1] and in data set [2] was “Active” throughout.
`CCn1ccc2c3c(=O)[nH]c(-c4ccc(OC)cc4)nc3ccc21`: the inhibition entry in data set [1] and in [2] was “Active” throughout.
For `O=c1[nH]c(-c2ccccc2)nc2ccc3[nH]ccc3c12`, the inhibition result in data set [1], in data set [2], in [5], in [6], in [7] and in [12] was “Active” in each case. In [3], the IC50 was determined as 1.79 µM. For the same molecule, in [4], the inhibition result is “Dose-dependent effect”. Moreover, the outcome in [8], in [9] and in data set [10] was Active. Also, in data set [11], the inhibition result is “inactive”. The results for the Activity entry in data set [13] and in data set [14] were “Non-toxic” and “Toxic”, respectively.
